How the values were obtained:
NCI-H460 [1] = assay: Antiproliferative activity against human NCI-H460 cells assessed as cell growth at 10 uM incubated for 48 hrs by sulforhodamine B assay relative to control; type: functional; conditions: read-out: Activity
In short: (§1)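 NCI DTP NCI-60 one-dose screen on the NSCLC panel. Cells were seeded at densities set by doubling rate and incubated 24 h. They were then exposed to a single 10 μM dose for 48 h. Each value is a growth percentage relative to the initial cell population: positive means net growth, negative means net cell kill.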

NCI-H23 = assay: Antiproliferative activity against human NCI-H23 cells assessed as cell growth at 10 uM incubated for 48 hrs by sulforhodamine B assay relative to control; type: functional; conditions: read-out: Activity; in short: as §1
HOP-62 = assay: Antiproliferative activity against human HOP-62 cells assessed as cell growth at 10 uM incubated for 48 hrs by sulforhodamine B assay relative to control; type: functional; conditions: read-out: Activity; in short: as §1
NCI-H522 = assay: Antiproliferative activity against human NCI-H522 cells assessed as cell growth at 10 uM incubated for 48 hrs by sulforhodamine B assay relative to control; type: functional; conditions: read-out: Activity; in short: as §1
HCC827 = assay: Cytotoxicity against human HCC827 cells assessed as cell growth inhibition measured after 72 hrs by MTT assay; type: functional, cell-based; conditions: HCC827, 72 h
In short: (§2)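 Cells kept in RPMI 1640 with 10% FBS at 37 °C, 5% CO₂, passaged every 2–3 days; grown to confluence, seeded at 5,000–7,000 cells/well depending on line, incubated 24 h. Compounds dissolved in 1% DMSO, diluted in medium to 1, 4, 16, 32 μM (6 replicates each), 72 h exposure. MTT 3–4 h, medium aspirated, DMSO added, 15 min, OD 540 nm; IC50 relative to untreated cells.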

NCI-H1975 = assay: Cytotoxicity against human NCI-H1975 cells assessed as cell growth inhibition measured after 72 hrs by MTT assay; type: functional, cell-based; conditions: NCI-H1975, 72 h; in short: as §2
A549 [2] = assay: Cytotoxicity against human A549 cells assessed as cell growth inhibition measured after 72 hrs by MTT assay; type: functional, cell-based; conditions: A549, 72 h; in short: as §2
NCI-H226 = assay: Antiproliferative activity against human NCI-H226 cells assessed as cell growth at 10 uM incubated for 48 hrs by sulforhodamine B assay relative to control; type: functional; conditions: read-out: Activity; in short: as §1
EKVX = assay: Antiproliferative activity against human EKVX cells assessed as cell growth at 10 uM incubated for 48 hrs by sulforhodamine B assay relative to control; type: functional; conditions: read-out: Activity; in short: as §1
NCI-H322M = assay: Antiproliferative activity against human NCI-H322M cells assessed as cell growth at 10 uM incubated for 48 hrs by sulforhodamine B assay relative to control; type: functional; conditions: read-out: Activity; in short: as §1
NCI-H460 [3] = assay: Cytotoxicity against human NCI-H460 cells assessed as cell growth inhibition measured after 72 hrs by MTT assay; type: functional, cell-based; conditions: NCI-H460, 72 h; in short: as §2
A549 [4] = assay: Antiproliferative activity against human A549/ATCC cells assessed as cell growth at 10 uM incubated for 48 hrs by sulforhodamine B assay relative to control; type: functional; conditions: read-out: Activity; in short: as §1
HOP-92 = assay: Antiproliferative activity against human HOP-92 cells assessed as cell growth at 10 uM incubated for 48 hrs by sulforhodamine B assay relative to control; type: functional; conditions: read-out: Activity; in short: as §1

## c1ccc2cc(Cn3cc[n+](CCCCCCCn4cc[n+](Cc5ccc6ccccc6c5)c4)c3)ccc2c1
NCI-H460 [1]
  growth at 10 µM: 14.6%
NCI-H23
  growth at 10 µM: 14.4%
HOP-62
  growth at 10 µM: 32.6%
NCI-H522
  growth at 10 µM: 5.87%
HCC827
  IC50: 10 µM
NCI-H1975
  IC50: 3 µM
A549 [2]
  IC50: 2 µM
NCI-H226
  growth at 10 µM: 59.5%
EKVX
  growth at 10 µM: 27.9%
NCI-H322M
  growth at 10 µM: 58.6%
NCI-H460 [3]
  IC50: 3 µM
A549 [4]
  growth at 10 µM: 26.7%

## c1ccc2cc(Cn3cc[n+](Cn4cc[n+](Cc5ccc6ccccc6c5)c4)c3)ccc2c1
HOP-92
  growth at 10 µM: 67%
NCI-H23
  growth at 10 µM: 88.3%
HOP-62
  growth at 10 µM: 84.2%
NCI-H522
  growth at 10 µM: 51%
HCC827
  IC50: > 30 µM
NCI-H1975
  IC50: > 30 µM
A549 [2]
  IC50: > 30 µM
NCI-H226
  growth at 10 µM: 92.6%
EKVX
  growth at 10 µM: 89.4%
NCI-H322M
  growth at 10 µM: 87.6%
NCI-H460 [3]
  IC50: 16 µM
A549 [4]
  growth at 10 µM: 70.8%

## c1ccc2cc(Cn3cc[n+](CCCn4cc[n+](Cc5ccc6ccccc6c5)c4)c3)ccc2c1
NCI-H460 [1]
  growth at 10 µM: 75.3%
HOP-92
  growth at 10 µM: 67.5%
NCI-H23
  growth at 10 µM: 77.8%
HOP-62
  growth at 10 µM: 67.2%
NCI-H522
  growth at 10 µM: 56.6%
HCC827
  IC50: > 30 µM
NCI-H1975
  IC50: > 30 µM
A549 [2]
  IC50: 22 µM
NCI-H226
  growth at 10 µM: 81.9%
EKVX
  growth at 10 µM: 82.7%
NCI-H322M
  growth at 10 µM: 84.4%
NCI-H460 [3]
  IC50: 20 µM
A549 [4]
  growth at 10 µM: 62.3%

## c1ccc2cc(Cn3cc[n+](CCCCn4cc[n+](Cc5ccc6ccccc6c5)c4)c3)ccc2c1
NCI-H460 [1]
  growth at 10 µM: 38.2%
HOP-92
  growth at 10 µM: 68.4%
NCI-H23
  growth at 10 µM: 44%
HOP-62
  growth at 10 µM: 54.8%
NCI-H522
  growth at 10 µM: 43.4%
HCC827
  IC50: 13 µM
NCI-H1975
  IC50: 11 µM
A549 [2]
  IC50: 4 µM
NCI-H226
  growth at 10 µM: 82%
EKVX
  growth at 10 µM: 58.1%
NCI-H322M
  growth at 10 µM: 90%
NCI-H460 [3]
  IC50: 4 µM
A549 [4]
  growth at 10 µM: 49.3%

## c1ccc2cc(Cn3cc[n+](CCCCCn4cc[n+](Cc5ccc6ccccc6c5)c4)c3)ccc2c1
NCI-H460 [1]
  growth at 10 µM: 30.5%
HOP-92
  growth at 10 µM: 66%
NCI-H23
  growth at 10 µM: 45.3%
HOP-62
  growth at 10 µM: 57%
NCI-H522
  growth at 10 µM: 35.7%
HCC827
  IC50: > 30 µM
NCI-H1975
  IC50: 12 µM
A549 [2]
  IC50: 4 µM
NCI-H226
  growth at 10 µM: 72.6%
EKVX
  growth at 10 µM: 47.1%
NCI-H322M
  growth at 10 µM: 86.2%
NCI-H460 [3]
  IC50: 2 µM
A549 [4]
  growth at 10 µM: 41.7%

From ChEMBL document CHEMBL4680311, “Synthesis, characterization, in vitro SAR study, and preliminary in vivo toxicity evaluation of naphthylmethyl substituted bis-imidazolium salts” (Bioorg Med Chem, 2021)
